Results from different studies.
Compare with care: the assays were run in different laboratories.
Read-out: thermal stability
Technique: DSF
GAK: Cyclin-G-associated kinase (GAK, Homo sapiens, UniProt O14976)
SIRT2: NAD-dependent protein deacetylase sirtuin-2 (SIRT2, Homo sapiens, UniProt Q8IXJ6)
DCLK1: Serine/threonine-protein kinase DCLK1 (DCLK1, Homo sapiens, UniProt O15075)
lecA: PA-I galactophilic lectin (lecA, Pseudomonas aeruginosa, UniProt Q05097)

Fc1cc(Nc2ccnc3ccc(C(F)(F)F)cc23)cc(F)c1F  ΔTm (GAK; 10 µM): 3.7 °C
Cc1cc(C)nc(SCC(=O)Nc2ncc(Cc3cccc(OCc4cn(Cc5ccccc5C)nn4)c3)s2)n1  ΔTm (SIRT2; 25 µM): 4.26 °C
COc1ccccc1Nc1ccnc2ccc(C(F)(F)F)cc12  ΔTm (GAK; 10 µM): 3 °C
CCN1CCC2(CC1)NC(=O)c1c(c3ccc(Cl)c(Cl)c3n1C)C2C#N (racemic)  ΔTm (DCLK1; 10 µM): 0.1 °C
FC(F)(F)c1ccc2nccc(Nc3ccc(Cl)cc3)c2c1  ΔTm (GAK; 10 µM): 4.3 °C
Cc1cc(C)nc(SCC(=O)Nc2ncc(Cc3cccc(OCc4cn(Cc5ccc(OCCN6CCOCC6)cc5)nn4)c3)s2)n1  ΔTm (SIRT2; 25 µM): 6.63 °C
N#Cc1cccc(O)c1O  ΔTm (lecA; 4 mM): 1.8 °C
CCC1(CC)NC(=O)c2c(c3ccc(Cl)c(Cl)c3n2C)C1C#N (centres unmarked)  ΔTm (DCLK1; 10 µM): 0 °C
CCCCCCCC(=O)Nc1ncc(Cc2cccc(OCc3cn(CCOC)nn3)c2)s1  ΔTm (SIRT2; 25 µM): 4.28 °C
CC(C)(C)c1ccc(O)c(O)c1  ΔTm (lecA; 4 mM): -15.4 °C
Cn1c2c(Cl)c(Cl)ccc2c2cn[nH]c(=O)c21  ΔTm (DCLK1; 10 µM): -0.2 °C
